Source: PubChem BioAssay (Johns Hopkins Ion Channel Center)
KCNK3 inh – human KCNK3 channel inhibition, primary screen; 0.84% of 340,000 active; CHO-KCNK3 thallium flux, FluxOR fluorescence; stronger effect = lower value; B-score at 10 µM;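 active means B-score under library mean minus 4 SD, starting fluorescence ratio at most library mean plus 5 SD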;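 further: more negative B-score means stronger inhibition of thallium flux through KCNK3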
KCNQ1 pot – potentiates or activates the human KCNQ1 potassium channel; CHO-K1 KCNQ1, thallium flux FluxOR fluorescence; stronger effect = higher value; B-score at 10 µM; 0.35% of 310,000 active;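 active means fluorescence ratio B-score, a plate-corrected score, at least three library SD, with initial intensity B-score within 5 SD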
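Medium – assay buffer, equal DMSO in all wells · Material – CHO-K1 cell line with stable KCNQ1 potassium channel expression · Signal – kinetic FluxOR thallium fluorescence, 10-s 1-Hz baseline, 110-s post-stimulus read · Compound – single concentration per compound, DMSO matched to controls · Schedule – 37 °C overnight plating, 90-min dark dye load, 20-min compound pretreatment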
Kir21 block – inhibitors of mouse Kir2.1 inward-rectifier potassium channel | B-score at 10 µM | HEK293-Kir2.1, FluxOR thallium flux fluorescence; stronger effect = lower value | 0.85% of 310,000 active | P35561;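 active means fluorescence ratio B-score at or below minus 3 SD of library scores, with starting-brightness B-score within 2 SD, cut at about -4.2 in these data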;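 further: channel flux triggered by added potassium and thallium sulfate stimulus; B-score of peak minus minimum fluorescence over baseline after thallium stimulus; more negative B-score means stronger Kir2.1 block with less thallium influx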
KCNQ1 block – blocks the human KCNQ1 potassium channel. P51787. CHO-K1 KCNQ1, FluxOR thallium flux fluorescence; stronger effect = higher value. B-score at 10 µM. 1.3% of 310,000 active. AID 2642;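 active means compounds whose thallium flux B-score, printed positive for inhibition, exceeds three library SD while starting fluorescence stays within three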;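 further: channel opened by potassium depolarization with thallium stimulus after 20 min compound exposure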
KCNK9 block – blocks the human KCNK9 two-pore domain potassium channel | Q9NPC2 | HEK293 KCNK9, FluxOR thallium flux fluorescence; stronger effect = lower value | B-score at 10 µM | 1.2% of 310,000 active;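 active means ratio B-score over 3 SD below the library mean, with starting fluorescence within 5 SD of its mean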;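 further: negative B-score means less thallium flux so channel inhibition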
hERG rescue – compounds protecting human hERG from proarrhythmic drug block; 0.51% of 310,000 active; AID 1511; Q12809; activation (rescue from dofetilide block), less the hit threshold, % at 10 µM; CHO-hERG, FluxOR thallium flux, dofetilide IC70 present;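 active means activation above the mean of controls blocked by dofetilide plus 5 SD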;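 further: thallium influx through hERG after potassium depolarization seen as dye fluorescence rise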
KCNQ1 inh valid – confirmation of human KCNQ1 potassium channel inhibitors | shares compounds with KCNQ1 block | KCNQ1 cell line, FluxOR thallium flux fluorescence | 93% of 1,600 active | AID 588353 | inhibition, % at 10 µM;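 active means primary screen active, with duplicate mean exceeding buffer control mean plus 3 SD of buffer wells, cut at about 28% in these data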;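 further: 0% = buffer control ratio and 100% = XE991 inhibitor control ratio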
CHO Tl flux – counter-screen for KCNQ1 inhibitors: effect in parental CHO cells. shares compounds with KCNQ1 block. parental CHO-K1, FluxOR thallium flux fluorescence ratio; stronger effect = lower value; zero means no signal rise above baseline. fluorescence ratio (Tl flux) at 10 µM. 21% of 1,600 active. AID 588366;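 active means mean of duplicate thallium-flux fluorescence ratios in parental host cells more than 5 SD below the buffer control mean, cut at about 0.38 in these data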;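 further: ratio is peak minus minimum fluorescence divided by baseline fluorescence; actives read low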
KCNQ1 APC inh – blocks human KCNQ1 current in automated patch clamp; 20% of 490 active; KCNQ1-CHO cells; calls only at 10 µM; shares compounds with KCNQ1 block;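 active means KCNQ1 current drop exceeding 3 SD of negative control wells, seen in both duplicate runs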;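 further: steady state current during a 2 s step from -80 to +40 mV; negative values mean current inhibition and positive values mean potentiation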
KCNQ2 spec – KCNQ1 inhibitor that also blocks rat KCNQ2 channel. shares compounds with KCNQ1 block. KCNQ2 cells, FluxOR thallium flux fluorescence. inhibition, % at 10 µM. 71% of 1,600 active;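 active means mean percent inhibition of the KCNQ2 thallium signal more than 5 SD above the buffer-only control wells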;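 further: KCNQ2 expressed in CHO cells; 0% = buffer control wells and 100% = XE-991 inhibitor control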
KCNQ1 KCNE1 spec – KCNQ1 inhibitor that also blocks human KCNQ1/KCNE1 channel. 77% of 1,600 active. KCNQ1/KCNE1 cells, FluxOR thallium flux fluorescence. shares compounds with KCNQ1 block. inhibition, % at 10 µM;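 active means mean percent inhibition of duplicate wells above the buffer-only control mean plus 3 SD of those controls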;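 further: 0% = buffer only wells and 100% = XE-991 inhibitor control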
Target sequence (P51787 whole entry, looked up): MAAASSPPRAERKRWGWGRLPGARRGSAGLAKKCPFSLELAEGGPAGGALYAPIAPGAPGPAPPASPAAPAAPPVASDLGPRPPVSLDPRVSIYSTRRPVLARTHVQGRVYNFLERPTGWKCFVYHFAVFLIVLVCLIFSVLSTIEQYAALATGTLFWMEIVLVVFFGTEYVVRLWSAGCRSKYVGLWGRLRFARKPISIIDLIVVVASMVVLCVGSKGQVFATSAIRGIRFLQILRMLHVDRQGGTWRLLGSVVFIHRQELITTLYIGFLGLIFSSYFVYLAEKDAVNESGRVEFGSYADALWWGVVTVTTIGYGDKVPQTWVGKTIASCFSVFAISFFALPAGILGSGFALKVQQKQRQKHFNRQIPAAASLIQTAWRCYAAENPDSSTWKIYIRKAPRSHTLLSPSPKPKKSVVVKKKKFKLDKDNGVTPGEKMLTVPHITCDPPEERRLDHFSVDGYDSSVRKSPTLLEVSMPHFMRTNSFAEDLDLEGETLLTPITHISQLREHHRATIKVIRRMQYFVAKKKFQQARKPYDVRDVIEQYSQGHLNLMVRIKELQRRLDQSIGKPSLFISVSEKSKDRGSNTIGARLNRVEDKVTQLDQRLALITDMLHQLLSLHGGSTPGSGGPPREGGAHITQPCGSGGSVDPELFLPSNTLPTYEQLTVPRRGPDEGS
* = called active by the depositor; i = inactive; x = no result given; + = active, no number. Hits are enriched below; roughly 3.8% of the tested compounds scored in any of these assays.

SMILES	KCNK3 inh	KCNQ1 pot	Kir21 block	KCNQ1 block	KCNK9 block	hERG rescue	KCNQ1 inh valid	CHO Tl flux	KCNQ2 spec	KCNQ1 KCNE1 spec	others
CC1(C)CC(=O)C=C(Nc2ccc(O)c(C(=O)O)c2)C1	i	i	0.1	i	i	-3.0	x	x	x	x
CCOC(=O)c1cnc(SC)nc1Oc1cccc(NS(=O)(=O)c2ccccc2)c1	i	i	1.67	7*	i	-15.7	56.5*	0.448	93.0%*	49.5%*
COc1ccc(Cl)cc1NC(=O)C(=O)NCc1ccncc1	i	i	-0.53	i	i	0.1	x	x	x	x
CCC1(C)Cc2ccccc2-c2nc(-c3ccccc3)oc(=O)c21 (stereo unspecified)	i	i	3.08	8*	i	-13.0	92.5*	0.491	102.3%*	104.5%*	KCNQ1 APC inh=i
CCC(C)[C@H](N)c1cn([C@@H](Cc2cc3ccccc3[nH]2)C(=O)N2CCNCC2)nn1 (stereo partly specified)	i	i	1.94	i	i	-3.1	x	x	x	x
CC(=O)Nc1cccc(-c2csc(Nc3cc(C)ccn3)n2)c1	i	i	2.61	6*	i	-17.1	70.0*	0.506	90.3%*	38.5%*
Cc1ccc(O)c(CNc2nc3ccccc3n2C(C)C)c1	i	i	0.42	i	i	-4.2	x	x	x	x
O=C(NCCCN1CCC(Cc2ccccc2)CC1)c1ccc2nc(N3CCOCC3)sc2c1	i	i	-0.23	i	i	-12.6	x	x	x	x
CCc1c(C)nc2nc(SCc3ccccc3Cl)[nH]n2c1=O	i	i	-1.03	9*	i	-11.7	85.0*	0.483	68.7%*	34.0%*
CN1c2ccccc2N(C)C1c1ccc2c(c1)OCO2	i	i	0.98	i	i	-10.7	x	x	x	x
CC(Nc1ccc(Cl)cc1)c1cc(Cl)ccc1O (stereo unspecified)	i	i	-5.81*	6*	i	-7.4	123.5*	0.483	i	152.5%*
Fc1ccc(CSc2nc3ccccc3[nH]2)c2ccccc12	i	i	-0.04	6*	i	-13.4	124.5*	0.351*	107.0%*	124.5%*
O=C(CCSc1ccccc1)N1CCN(c2ccccc2)CC1	i	i	2.37	7*	i	-11.6	26.5*	0.474	i	64.0%*
O=C(Cn1ncc2c([nH]c3ccccc32)c1=O)NCCc1ccccc1	i	i	-0.37	i	i	-13.5	x	x	x	x
O=C(CC1C(=O)N(c2ccccc2)C(=S)N1c1ccccc1)c1ccc(Br)cc1 (stereo unspecified)	i	i	-1.9	6*	i	-15.5	65.0*	0.44	97.0%*	68.5%*
CCc1cccc(CC)c1N1C(=O)c2cc(N3CCOCC3)c([N+](=O)[O-])cc2C1=O	i	i	0.44	i	i	-12.5	x	x	x	x
CCc1cccc(NC(=O)CCS(=O)(=O)c2ccc3c(c2)NC(=O)CO3)c1	i	i	-0.96	i	i	-2.3	x	x	x	x
CCOC(=O)CSC1=C(C#N)C(c2ccco2)C(C(=O)Nc2cccc(C(F)(F)F)c2)=C(C)N1 (stereo unspecified)	i	i	-0.15	8*	i	-13.9	145.0*	0.393	124.7%*	+	KCNQ1 APC inh=i
CCN(CC)C(=O)CSc1nc2ccccc2c(=O)n1OC	i	i	0.43	i	i	-5.2	x	x	x	x
O=C(Nc1nc(-c2cccs2)c(C(=O)C(F)(F)F)s1)c1ccccc1	i	i	2.55	7*	i	-12.3	25.0*	0.476	i	i
CC1(C)Cc2cccc(OCC(=O)NCCOc3ccccc3)c2O1	i	i	-2.56	i	i	-11.4	x	x	x	x
COc1ccccc1NC(=O)C(C)OC(=O)C1CCC(C(C)(C)C)CC1 (stereo unspecified)	i	i	-2.63	7*	-7.1*	-5.3	121.5*	0.493	82.7%*	156.0%*	KCNQ1 APC inh=i
COc1ccc(C2CC(=O)c3cnc(N4CCN(Cc5ccccc5)CC4)nc3C2)cc1 (stereo unspecified)	i	i	-0.58	6*	i	-6.3	67.5*	0.42	102.0%*	105.0%*
N#CC(C(=O)Nc1cccc(Cl)c1)=C1Nc2ccccc2N1	i	i	1.26	i	i	-5.8	x	x	x	x
CN(c1ccccc1)S(=O)(=O)c1ccc(C(=O)OCC(=O)NCc2cccs2)cc1	i	i	-2.28	6*	i	-11.6	38.5*	0.469	69.3%*	i
SMILES	KCNK3 inh	KCNQ1 pot	Kir21 block	KCNQ1 block	KCNK9 block	hERG rescue	KCNQ1 inh valid	CHO Tl flux	KCNQ2 spec	KCNQ1 KCNE1 spec	others
S=C(NCC1CCCCC1)Nc1ccc(Oc2ccccc2)cc1	i	i	-5.23	9*	i	-9.9	81.0*	0.527	65.0%*	i
c1ccc2c(OCCCCN3CCOCC3)cccc2c1	i	i	-0.16	i	i	-3.2	x	x	x	x
O=C(CCc1ccccc1)c1c(O)cc(O)cc1O	i	i	0.84	10*	i	-38.0	123.0*	0.367*	102.0%*	177.0%*
O=c1c2ccccc2[nH]c(=S)n1CCN1CCCCC1	i	i	-1.59	i	i	-4.0	x	x	x	x
COc1ccc(CC(=O)N(C)CC(=O)Nc2ccccc2SC)cc1	i	i	-0.73	i	i	-8.4	x	x	x	x
COc1ccccc1NC(=O)c1ccccc1NS(C)(=O)=O	i	i	1.05	i	i	-7.8	x	x	x	x
O=C(NCc1ccccn1)c1ccc(Br)s1	i	i	0.78	i	i	-5.3	x	x	x	x
COc1cccc(-c2cc3nc(-c4ccccc4)cc(N4CCCC(O)C4)n3n2)c1 (stereo unspecified)	i	i	0.83	9*	i	-20.0	85.0*	0.443	134.0%*	182.0%*
Cc1cc(/C=C2/SC(=S)N(c3ccc([N+](=O)[O-])cc3)C2=O)c(C)n1-c1cccnc1	i	i	0.13	16*	i	-9.3	123.5*	0.468	75.0%*	102.5%*	KCNQ1 APC inh=i
